Only some compounds are listed: those with a hit (about 2.2% of all), similar ones and a draw of the others.
FGF22 binding = binders of recombinant human FGF22 by thermal shift; SYPRO orange fluorescence; percent of sucrose octasulfate shift, DMSO zero; activity (Tm shift, normalised), % at 9.99 µM; 1.5% of 340,000 active; AID 651658;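 active = mean Tm shift, scaled 0 neutral to 100 positive control, at about 1.3% or above, every replicate too, limit read from the data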
Target sequence (Q9HCT0 whole entry, looked up): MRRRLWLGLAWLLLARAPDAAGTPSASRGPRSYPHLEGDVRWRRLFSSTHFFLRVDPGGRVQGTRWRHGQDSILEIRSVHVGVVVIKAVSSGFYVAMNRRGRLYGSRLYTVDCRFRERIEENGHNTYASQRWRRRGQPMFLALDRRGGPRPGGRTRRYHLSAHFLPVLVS
dFosB activator = mouse delta FosB homodimer activation | P13346 | purified delta FosB, TAMRA-CDK5 oligo fluorescence polarization; percent of positive-control signal above neutral wells | activation, % at 25 µM | 0.99% of 340,000 active | AID 493131;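 active = mean activation above about 17%, with every replicate also reaching it, limit read from the data, passing the limit was not always enough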
Target sequence (P13346 whole entry, looked up): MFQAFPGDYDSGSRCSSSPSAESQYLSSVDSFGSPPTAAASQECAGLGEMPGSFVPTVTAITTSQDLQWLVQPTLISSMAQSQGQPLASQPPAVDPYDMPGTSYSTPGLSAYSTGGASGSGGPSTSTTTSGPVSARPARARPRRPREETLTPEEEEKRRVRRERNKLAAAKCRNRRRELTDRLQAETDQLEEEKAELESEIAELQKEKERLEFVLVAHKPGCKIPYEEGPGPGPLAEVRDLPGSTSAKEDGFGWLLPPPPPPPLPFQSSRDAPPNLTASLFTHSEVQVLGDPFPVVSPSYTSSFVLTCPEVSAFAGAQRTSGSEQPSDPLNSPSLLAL
F508del corr = correctors of CFTR F508del function in bronchial epithelial cells; CFBE cells, YFP halide quenching; stimulated with forskolin plus potentiator P3; % fluorescence drop versus neutral controls; activity (quench increase), % at 7.58 µM; 0.36% of 350,000 active;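 active = mean added fluorescence quench of at least 8% versus neutral control, with both replicates also reaching 8%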;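 also: cells transiently co-express mutant CFTR-F508del with the halide-sensitive YFP; corrector assay measuring rescue of mutant channel to the surface after 24 h compound exposure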
S100A4 inh HTS = inhibitors of human S100A4 binding to myosin IIA peptide; inhibition, % at 10.7 µM; AID 652163; 0.14% of 360,000 active; S100A4/TAMRA-MyoIIA peptide fluorescence polarization; P26447;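 active = mean inhibition of at least 70% across replicates, with every replicate also reaching that level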
Target sequence (P26447 whole entry, looked up): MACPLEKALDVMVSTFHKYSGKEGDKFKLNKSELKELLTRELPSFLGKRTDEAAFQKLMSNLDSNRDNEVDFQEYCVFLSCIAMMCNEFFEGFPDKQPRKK
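System – human S100A4 monomer protein, biochemical binding assay · Buffer or medium – Calcium-containing HEPES buffer, pH 7.2 · Timing – 5 min between mix addition and reading · Also added – TAMRA-labelled myosin IIA heavy-chain peptide probe, 5 nM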
Starred values were filed as active, the others as inactive; . = no result given.

SMILES | FGF22 binding | dFosB activator | F508del corr | S100A4 inh HTS
CCOC(=O)/C(N=Nc1c(C)n(C)n(-c2ccccc2)c1=O)=C(/O)c1ccccc1 | 43.3* | -1.0 | -1.8 | 5.4
CCN(CC)c1ccc(/C=N/NC(=O)c2cccc(S(=O)(=O)N3CCOCC3)c2)c(O)c1 | 43.4* | 1.4 | 2.6 | -1.2
COc1ccc(-c2nn(-c3ccccc3)cc2C(=O)OCC(=O)c2ccc(C)c([N+](=O)[O-])c2)cc1 | 42.9* | 2.2 | 3.8 | -2.1
CSc1nsc(SCC(=O)Nc2nc3ccccc3s2)n1 | 44.5* | -8.7 | 3.7 | -0.5
Cc1ccc(S(=O)(=O)N[C@H]2CC[C@@H](CC(=O)NCc3ccc(Cl)c(Cl)c3)O[C@@H]2CO)cc1 | 0.6 | . | -0.4 | 3.1
CO[C@@H]1CN(C)C(=O)c2cc(NC(=O)c3cccc(F)c3)ccc2OC[C@@H](C)NC[C@@H]1C | 0.9 | . | 0.1 | -2.9
COc1ccc(C#Cc2ccc3c(c2)[C@@H]2[C@@H](CCN2C(=O)C2CCOCC2)[C@@H](CO)N3)cc1 | . | . | 2.1 | .
COc1ccc(OCC(=O)Nc2cc(-c3nn4c(C)nnc4s3)ccc2C)cc1 | 0.0 | -1.1 | 2.3 | -0.8
Cc1cccc(C(=O)Nc2ccc(C(=O)N/N=C/c3ccc4c(c3)OCO4)cc2)c1 | -0.2 | 15.7 | -1.4 | -0.7
Cc1ccc(/C=C2\SC(=S)N(CCC(=O)NNS(=O)(=O)c3ccccc3)C2=O)cc1 | 0.0 | 22.4* | 0.5 | 1.4
O=C(NC(Cc1ccc(O)cc1)C(=O)O)c1ccco1 (configuration not stated) | 43.3* | -7.8 | -0.2 | -2.2
Cc1cc(C)n(CC(O)Cn2c3ccc(Br)cc3c3cc(Br)ccc32)c(=O)n1 (configuration not stated) | . | 19.9* | . | .
CN1C(=O)c2cc(NC(=O)c3ccc(F)cc3)ccc2OC[C@@H]2O[C@@H](CC(=O)NCC3CCCCC3)CC[C@H]21 | -0.2 | . | -2.1 | -10.6
CC(=O)c1ccc(N2CC(C)(C)C2=O)cc1 | 43.0* | -5.0 | 1.5 | 5.2
Cc1ccc(N(C(C)C(=O)NCc2ccncc2)S(C)(=O)=O)cc1C (configuration not stated) | 42.9* | 3.8 | 2.8 | -0.7
Nc1nc(Cl)cc(Sc2ccc(F)cc2)n1 | . | 6.1 | . | .
CCN1CCN(c2ccc(S(=O)(=O)N3CCCCC3)cc2NC(=O)/C=C/c2ccc([N+](=O)[O-])cc2)CC1 | -0.2 | 51.8* | 2.7 | -13.7
CCN(CC)CCN(C(=O)c1ccc2c(c1)CCCC2)c1nc2ccc(C)cc2s1 | -0.1 | 10.9 | 0.1 | 1.0
Oc1ccc(Br)cc1/C=N/Nc1ncc(-c2ccccc2)cn1 | -0.1 | 30.1* | -1.3 | 0.2
COCC#Cc1ccc([C@@H]2[C@H]3CN(C(=O)C4CC4)CC(=O)N3[C@H]2CO)cc1 | . | . | 0.8 | -9.1
Cc1ccc(NC(=O)CSC2=NN3CCCC(=O)N=C3S2)c(C)c1 | -0.1 | -5.7 | 9.7* | -1.2
O=C(Nc1ccccc1)N1C[C@@H]2[C@H](c3ccccc31)[C@@H](CO)N2Cc1ccccc1 | 0.5 | . | -0.2 | -3.6
O=[N+]([O-])c1cc(CN2CCCC2)c2cccnc2c1O | . | -8.9 | . | .
O=C(O)COCC(=O)Nc1ccc(Oc2ncnc3cc(Cl)ccc23)nc1 | 0.0 | . | 1.2 | -0.5
CC1C/C(=N/Nc2nc3ccccc3[nH]2)CC(C)(C)C1 (configuration not stated) | 43.4* | 7.2 | 6.6 | 5.4
SMILES | FGF22 binding | dFosB activator | F508del corr | S100A4 inh HTS
CCCc1cc(C(=O)N2CCC(N3CCC(C(=O)NC(C)C)CC3)CC2)n(C)n1 | 43.7* | 1.2 | 2.3 | -1.5
CN(C)CC(=O)N1[C@@H](CO)[C@@H](c2ccccc2)C12CN(Cc1cc(F)ccc1F)C2 | -1.1 | . | -0.8 | 5.5
O=C(Nc1ccccc1)SC1CCCCC1 | 43.1* | 2.0 | 7.1 | 3.2
COc1ccccc1CN1CCNC(=O)C1CC(=O)NCCCN1CCOCC1 (configuration not stated) | 0.1 | . | 1.1 | 131.0*
Cc1noc(C)c1NC(=O)Nc1ccc2c(c1)C(=O)N(C)[C@H]1CC[C@@H](CC(=O)NCc3ccc(Cl)cc3)O[C@H]1CO2 | 0.0 | . | . | 2.5
OC(CNC1Cc2ccccc2C1)COc1ccc(Cl)cc1 (configuration not stated) | 0.1 | -11.4 | 1.1 | -2.2
O=C(NC1CCCCC1)c1cc(C2CC2)nn1-c1ccccc1 | -0.2 | -4.4 | 22.5* | -0.2
Cc1noc(C)c1S(=O)(=O)Nc1ccc2c(c1)C(=O)N([C@@H](C)CO)C[C@@H](C)[C@H](CN(C)S(=O)(=O)c1cn(C)cn1)OCCCC[C@@H](C)O2 | 33.8* | . | -4.4 | -5.6
COC(=O)[C@@]12C[C@@H](CC(=O)NCc3ccccc3)C(=O)N(Cc3cccc4ccccc34)C1=CCC(C)(C)C2 | 19.9* | . | -0.8 | 1.8
N#C/C(=C\c1ccc(O)c(Br)c1)C(=O)NCc1ccccc1 | . | -7.8 | 2.4 | 0.0
CO[C@H]1CN(C)C(=O)c2cc(NC(=O)Cc3ccccc3)ccc2OC[C@H](C)N(C(C)=O)C[C@H]1C | 0.2 | . | -2.1 | -4.9
CCN(CC(=O)Nc1cc(Cl)ccc1C)C(=O)COc1ccccc1F | 43.8* | -14.2 | -0.3 | -2.3
CCOc1ccccc1N1CC(C(=O)Nc2c(C)n(C)n(-c3ccccc3)c2=O)CC1=O (configuration not stated) | 43.3* | 1.9 | 3.1 | -0.8
Cc1ccc(S(=O)(=O)N[C@@H]2CC[C@@H](CC(=O)NCCCN(C)C)O[C@H]2CO)cc1 | 0.0 | . | -0.9 | -0.6
COCC(=O)N1[C@@H]2c3ccc(C4=CCCC4)c(=O)n3C[C@@H]2[C@@H](CO)[C@@H]1C(=O)N1CCCCC1 | 0.0 | . | -1.4 | 0.4
CN(C)c1cccc(C(=O)N/C=C/n2cnc3cc(C(F)(F)F)ccc32)c1 | 43.1* | -25.9 | -2.4 | -4.0
CCN1CCN(c2ccc(Nc3ccnc4ccccc34)cc2)CC1 | 0.3 | 36.3* | 2.1 | 1.7
CN(C)CCCN1C(=O)c2cccc3c([N+](=O)[O-])ccc(c23)C1=O | . | 19.2* | . | .
CC1CC(C)(C)CC2(C1)NC(=O)N(CC(=O)Nc1c(F)cccc1F)C2=O (configuration not stated) | -0.4 | 2.6 | 1.7 | -2.0
O=C(Cn1nc(C(=O)O)c2ccccc2c1=O)Nc1cccc(S(=O)(=O)N2CCCC2)c1 | -0.1 | -9.2 | -4.6 | -2.9
O=C(Cc1ccccc1)N1CCC(c2ccccc2)C1 (configuration not stated) | 0.0 | 4.8 | -0.8 | -3.1
CCC1(CC)C(=O)NC(=S)N=C1N | 0.0 | 4.1 | -1.1 | -1.0
CCCCC(C(=O)O)C(C)CC(=O)Nc1nncs1 (configuration not stated) | 43.1* | 0.6 | -1.9 | 3.2
COc1ccc(CC(=O)N2CCC(c3ccccc3)C2)cc1 (configuration not stated) | 44.1* | -4.3 | 1.9 | 3.0
C[C@@H]1CN([C@@H](C)CO)C(=O)c2cccc(NS(=O)(=O)c3ccccc3)c2O[C@@H]1CN(C)C(=O)Nc1ccc(C(F)(F)F)cc1 | 0.1 | . | -0.9 | 8.7

Source: PubChem
